Compound activity from PubChem.
This excerpt belongs to a sample that is enriched for hits.
CHOP inh: CHOP inhibition in unfolded protein response; inhibition, % at 10 µM; 3.8% of 220,000 active; CHO-K1 CHOP-promoter luciferase, tunicamycin-induced, 15-18 h;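 active = compounds that reduced the stress-induced luciferase reporter signal by more than about 70% of percent inhibition, limit read from the data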
PvdQ inh: P. aeruginosa PvdQ acylase inhibition | purified PvdQ acylase, fluorescence plate reader | inhibition, % at 10 µM | 0.063% of 340,000 active; in the data active = inhibition above about 30%, passing the limit was not always enough
UPR XBP1 act: activators of adaptive arm of unfolded protein response (XBP1); CHO-XBP1 luciferase reporter, IRE1-XBP1 UPR activation, luminescence; percent of tunicamycin response, DMSO as zero; activation, % at 20 µM; 0.33% of 330,000 active; AID 463104;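 active = versus positive control, 20 µM dose yields 30% or more activation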
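Material: CHO-XBP1 cells stably carrying IRE1-XBP1-driven luciferase reporter | Medium: F12 with 10% serum | Compound dosing: 20 µM single concentration, DMSO 1% | Incubation: Overnight seeding at 37 °C, 6 h compound treatment at 37 °C | Detection: Steady-Glo luminescence read | Read-out basis: % activation of reporter signal versus tunicamycin and DMSO controls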
UPR CHOP act: apoptotic UPR (CHOP) activation | CHO-CHOP luciferase reporter, luminescence; percent of tunicamycin response over DMSO baseline | activation, % at 10 µM | 0.34% of 330,000 active;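 active = at 10 µM dose, activation of 40% or more, normalized to positive control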
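Dosing – one dose, 10 µM in 0.5% DMSO · System – CHO-CHOP cells, stable luciferase reporter of PERK-eIF2a-CHOP signalling · Input – 500 cells/well · Control set – tunicamycin 10 µg/mL final as positive, DMSO-only wells as negative · Timing – 6 h compound treatment, 37 °C · Measure – % activation vs tunicamycin · Technique – luminescence read with Steady-Glo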
UPR CHOP confirm: confirmation of apoptotic unfolded protein response (CHOP) activators. shares compounds with UPR CHOP act. CHO-CHOP cells, CHOP-luciferase reporter luminescence; percent of tunicamycin response, DMSO as zero. 64% of 1,000 active. AID 463112. activation, % at 10 µM; in the data active = activation above about 33%
XBP1 UPR conf: adaptive UPR (XBP1) activation, confirmed; shares compounds with UPR XBP1 act; CHO-XBP1 IRE1-XBP1 luciferase reporter, luminescence; activation, % at 20 µM; 63% of 1,000 active; AID 485299;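 active = reporter signal at least 30% of the positive control's activation in two or more of four replicate wells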
Numbers stand for hits; n = inactive; x = no result shown.

SMILES	CHOP inh	PvdQ inh	UPR XBP1 act	UPR CHOP act	UPR CHOP confirm	XBP1 UPR conf
O=C(O)c1ccccc1-c1ccccc1C(=O)Nc1cccc(O)c1	n	n	n	n	x	x
C=CCOc1ccc2cccc(/C=N/NC(=O)c3cc4cc([N+](=O)[O-])ccc4s3)c2c1	n	n	47	55	n	45
N#CC1=C(N)OC2=C(CC/C2=C\c2ccccc2)C1c1ccccc1 (centres undefined)	n	n	n	104	180	x
O=c1cc(-c2ccc(Cl)cc2)oc(=O)[nH]1	n	n	n	n	x	x
O=C(CC1C[C@H](C(=O)N2CCCCC2)[C@@]2(CCc3ccccc3)c3[nH]c4ccccc4c3CCN2C1=O)NCCC1=CCCCC1 (some centres undefined)	x	n	126	n	x	93
CC/C(=N/Nc1ccccc1)c1cnnc(-c2ccccc2)n1	n	n	69	n	x	n
CCOC(=O)c1ccc(NC(=O)Nc2ccc(F)cc2)cc1	n	n	n	n	x	x
Oc1ccc(/C=N/Nc2nc(N3CCCC3)nc(N3CCCC3)n2)cc1O	n	n	67	257	180	44
O=C(Nc1cccc(-c2nc3cccnc3s2)c1)C1c2ccccc2Oc2ccccc21	n	n	439.9	280.8	74.9	466.5
COc1cc(C2C(C#N)=C(N)OC3=C2C(=O)CCC3)cc2c1OCO2 (centres undefined)	x	n	n	n	x	x
COc1ccc(-c2nc(CSCC(=O)NCc3ccc4c(c3)OCO4)c(C)o2)cc1OC	n	n	n	n	x	x
CCOc1ccc2nc(Cl)c(C3CC(c4ccccc4)=NN3C(=O)c3ccco3)cc2c1 (centres undefined)	96	x	122	124	n	x
CCOC(=O)C1CCCN(Cc2nc(Cc3ccccc3Cl)no2)C1 (centres undefined)	n	n	n	n	x	x
O=C(CCl)NCCNC(=O)c1cc(OCC(F)(F)F)ccc1OCC(F)(F)F	n	n	n	n	x	x
CCn1c(C)nc2cc(C(=O)NNC(=O)CN(C)S(=O)(=O)c3ccc(NC(C)=O)cc3)ccc21	x	n	n	n	x	x
Oc1c(CN2CCCCC2)cc(Br)c2cccnc12	x	n	n	88.3	124.6	x
O=C(NCc1ccccc1Cl)c1cccc2c1C(=O)c1ccc(-c3ccc(OC(F)(F)F)cc3)cc1S2(=O)=O	x	n	164	128	85	115
Cc1ccc(NC(=O)c2sc(Cl)nc2-c2ccccc2)cc1	n	n	n	n	x	x
CCC1CCCCN1C(=S)Nc1cccc(S(=O)(=O)N(C)C)c1 (centres undefined)	n	n	n	n	x	x
COc1ccc(C(=O)NC(=S)Nc2cc3oc4ccccc4c3cc2OC)cc1	78	n	34	n	x	n
COc1ccc(C2C3=C(CC(C)(C)CC3=O)OC(N)=C2[N+](=O)[O-])cc1 (centres undefined)	n	n	n	n	x	x
CCN(CC)C(=O)c1ccc(/C=C/c2c[nH]c3ccccc23)[n+](C)c1	n	n	n	n	x	x
Cc1ccc(NC(=O)CCCC(=O)O)c(-c2nc3ccccc3[nH]c2=O)c1	x	n	n	n	x	x
CC(C)CN(C(=O)c1ccc(F)cc1F)c1c(N)n(CC(C)C)c(=O)[nH]c1=O	x	n	n	n	x	x
COC(=O)c1ccc(-n2c(C)cc(C(=O)CCl)c2C)cc1	90.3	n	74.3	501.7	267.6	n
SMILES	CHOP inh	PvdQ inh	UPR XBP1 act	UPR CHOP act	UPR CHOP confirm	XBP1 UPR conf
COc1ccc(OC)c(NC(=O)c2oc3ccccc3c2NC(=O)C2CC2)c1	x	n	60	n	x	40
O=c1[nH]c(/C(Cl)=C/c2cccc(C(F)(F)F)c2)nc2cc(Cl)ccc12	n	n	n	n	x	x
O=C(Nc1cccc([N+](=O)[O-])c1)Nc1cnccn1	x	n	n	n	x	x
CC(C)Cc1nnc(NC(=O)c2cc(S(=O)(=O)N(C)C)ccc2N2CCCC2)s1	x	n	n	n	x	x
Cc1ccc(Cc2cnc(NC(=O)/C(C#N)=C/c3ccc(-c4ccc([N+](=O)[O-])cc4)o3)s2)cc1	n	n	136	123	78	166
O=[N+]([O-])c1ccc(N/N=C/c2cccc(O)c2O)c(S(=O)(=O)N2CCOCC2)c1	n	n	54.3	133.2	86.3	32.6
COc1cc2nc(NC(=O)c3ccc(Cl)cc3)sc(=O)c2cc1OC	x	n	68	47	50	n
CCn1c(C)cc(/C=C2/NC(=O)N(Cc3ccccc3F)C2=O)c1C	n	n	n	n	x	x
CCOc1ccccc1N=Cc1c(O)c2ccccc2oc1=O	x	n	178.9	162.4	120.2	125.1
CSc1nc(C)c(Cc2ccccc2)c(=O)[nH]1	n	n	n	n	x	x
CCCCn1c(O)c(/C=C2\C=NN=C2c2ccccc2)sc1=S	n	n	n	n	x	x
COc1ccc(N=Cc2c(O)c3ccccc3oc2=O)cc1	n	n	102.4	128.3	67.5	38.4
O=C(Nc1c(-c2ccccc2)nc2ccccn12)c1ccccc1F	x	n	n	n	x	x
Cc1cc(Br)ccc1SCC(=O)OCC(=O)NCc1ccco1	n	n	n	n	x	x
CCOc1ccc(C2=C(C=C(C#N)C#N)C(c3ccccc3)c3ccccc3O2)cc1 (centres undefined)	n	n	n	n	x	x
O=C(Nc1ccc(NC(=O)c2sc3ccccc3c2Cl)cc1Cl)c1ccco1	n	n	342.1	62.6	34.0	141.6
Cc1ccc(C)c(N=Cc2c(O)c3ccccc3oc2=O)c1	x	n	55.3	60.9	48.8	45.5
CCOC(=O)c1c(C)oc2c1C(=O)c1ccccc1C2=O	n	n	n	n	x	x
CN1/C(=C\C(=O)COC(=O)c2ccc(O)c(O)c2)C(C)(C)c2ccccc21	n	x	41	96	81	33
Cc1cccc2sc(NC(=O)c3cc(S(=O)(=O)N(C)C)ccc3N3CCCC3)nc12	n	n	55	63	47	78
CCOC(=O)c1cc(NC(=O)c2ccc(Cl)cc2)c(=O)n2c1oc1ccc(Cl)cc12	n	n	39.5	69.8	n	45.4
Nc1nc(Nc2ccccc2)nc2c1ncn2[C@@H]1O[C@H](CO)[C@H](O)C1O (some centres undefined)	n	x	x	x	x	x
COc1ccc(NC(=O)C(=O)N/N=C\c2ccc(CNC(=O)C(=O)Nc3ccc(C)c(C)c3)o2)c(OC)c1	x	x	50	135	41	52
COc1cc(C(C#N)N2N=C(c3ccccc3)CC2c2ccccc2)ccc1O (centres undefined)	n	n	n	n	x	x
O=C(c1ccc(Br)cc1)C(CN1CCOCC1)c1ccccc1 (centres undefined)	x	n	n	105	137	x
CC(=O)c1c(O)cc(=O)oc1-c1ccc(C)cc1	x	n	n	n	x	x
CCc1ccccc1NC(=O)C1CCN(C(=O)c2ccc([N+](=O)[O-])cc2)CC1	n	n	n	n	x	x
